Inhibition and IC50 data for eleven compounds are collected here from ChEMBL document CHEMBL1821629, “Nigerapyrones A-H, α-pyrone derivatives from the marine mangrove-derived endophytic fungus Aspergillus niger MA-132” (J Nat Prod, 2011).

One assay concerns Alternaria brassicae. As to the kind of experiment: Antimicrobial activity against Alternaria brassicae by disc diffusion method. It counts as functional. The method, boiled down: (§1)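 Disk diffusion assay run against a panel of two bacteria (Staphylococcus aureus, Escherichia coli) and four plant-pathogenic fungi (Alternaria brassicae, Fusarium oxysporum, Coniella diplodiella, Physalospora piricola). The positive control was chloramphenicol for the bacterial strains and amphotericin B for the fungal strains.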

Another assay deals with Escherichia coli. Kind of assay: Antimicrobial activity against Escherichia coli by disc diffusion method. It is filed as functional, organism-based. The method, boiled down:
as §1

In the next assay the test system is Staphylococcus aureus. Kind of assay: Antimicrobial activity against Staphylococcus aureus by disc diffusion method. It counts as functional, organism-based. In outline:
as §1
(In general: A growth-free zone around the sample is the usual read-out of agar diffusion tests.)

Another assay concerns Coniella diplodiella. Kind of assay: Antimicrobial activity against Coniella diplodiella by disc diffusion method. It counts as functional. The method, boiled down:
as §1

Assay [1] has as its system Botryosphaeria berengeriana. Kind of assay: Antimicrobial activity against Physalospora pyricola by disc diffusion method. It is filed as functional, organism-based. The method, boiled down: as §1
The next assay concerns Fusarium oxysporum. As to the kind of experiment: Antimicrobial activity against Fusarium oxysporum by disc diffusion method. It is filed as functional, organism-based. In outline:
as §1

For the next assay, the system named is A549. Kind of assay: Cytotoxicity against human A549 cells. It is filed as functional, cell-based.
A further assay deals with MDA-MB-231. Kind of assay: Cytotoxicity against human MDA-MB-231 cells. It counts as functional, cell-based.
A further assay deals with HepG2. Kind of assay: Cytotoxicity against human HepG2 cells. It counts as functional, cell-based.
The next assay concerns DU-145. Kind of assay: Cytotoxicity against human DU145 cells. It counts as functional, cell-based.
The subject of a further assay is MCF7. Kind of assay: Cytotoxicity against human MCF7 cells. It counts as functional, cell-based.
The next assay deals with NCI-H460. Kind of assay: Cytotoxicity against human NCI-H460 cells. It is filed as functional, cell-based.
For another assay, the system named is SW1990. As to the kind of experiment: Cytotoxicity against human SW1990 cells. It counts as functional, cell-based.

SMILES strings stand for the structures. Calls of active or inactive are those of the source. No cut-off for these calls is given here.

As to `COc1cc(-c2cc(C)cc(C)c2-c2ccccc2)oc(=O)c1`, the inhibition entry (with Alternaria brassicae; in the assay on Escherichia coli; in the assay with Staphylococcus aureus; in the assay with Coniella diplodiella; in assay [1]; with Fusarium oxysporum) was “Active” throughout.
For `COc1cc(/C=C/C(C)=C/C(C)=C/c2ccccc2)oc(=O)c1`, the inhibition result (in the assay on Alternaria brassicae; in the assay on Escherichia coli; in the assay with Staphylococcus aureus; in the assay on Coniella diplodiella; in assay [1]; with Fusarium oxysporum) was “Active” throughout.
As to `COc1cc(/C=C/C(C)=C/C(C)=C\c2ccccc2)oc(=O)c1`, the inhibition entry (in the assay with Alternaria brassicae; in the assay on Escherichia coli; with Staphylococcus aureus; in the assay with Coniella diplodiella; in [1]; with Fusarium oxysporum) was “Active” each time.
Consider `COc1cc(/C=C/C(C)=C/C(C)=O)oc(=O)c1`, for which the inhibition result (in the assay with Alternaria brassicae; in the assay on Escherichia coli; in the assay on Staphylococcus aureus; with Coniella diplodiella; in [1]; with Fusarium oxysporum) was “Active” each time.
With `COc1cc(/C=C/C(C)=C\C(C)=C\c2ccccc2)oc(=O)c1`, the inhibition result (with Alternaria brassicae; in the assay on Escherichia coli; with Staphylococcus aureus; with Coniella diplodiella; in assay [1]; in the assay on Fusarium oxysporum) was “Active” throughout.
With `COc1cc(\C=C/C(C)=C/C(C)=C/c2ccccc2)oc(=O)c1`, the inhibition entry (in the assay with Alternaria brassicae; with Escherichia coli; with Staphylococcus aureus; in the assay with Coniella diplodiella; in assay [1]; in the assay with Fusarium oxysporum) was “Active” in each case.
With `COc1cc(/C=C/C(C)=C/C(C)=C/c2ccccc2)oc(=O)c1C` [ASNIPYRONE A], the inhibition entry (in the assay with Alternaria brassicae; in the assay on Escherichia coli; in the assay with Staphylococcus aureus; in the assay with Coniella diplodiella; in [1]; with Fusarium oxysporum) was “Active” in each case. This compound displayed an IC50 in the assay with A549 of 62 µM.
On to `O=c1[nH]cc(F)c(=O)[nH]1` [FLUOROURACIL], for which the IC50 was 59 µM with MDA-MB-231; 109 µM with HepG2; 3.3 µM in the assay with DU-145; 31 µM in the assay on MCF7; 8.5 µM in the assay with NCI-H460; 52 µM in the assay with A549.
As for `COc1cc(-c2cc(C)cc(C)c2-c2ccccc2)oc(=O)c1C` [NIGERAPYRONE B], the inhibition entry (in the assay with Alternaria brassicae; in the assay with Escherichia coli; with Staphylococcus aureus; in the assay with Coniella diplodiella; in assay [1]; in the assay on Fusarium oxysporum) was “Active” in each case. The same compound came in with an IC50 in the assay with HepG2 of 62 µM.
With `COc1cc(/C=C/C(C)=C/C(C)=O)oc(=O)c1C` [NIGERAPYRONE D], the inhibition entry (in the assay with Alternaria brassicae; in the assay on Escherichia coli; in the assay on Staphylococcus aureus; in the assay on Coniella diplodiella; in assay [1]; with Fusarium oxysporum) was “Active” throughout. Further, the IC50 in the assay with HepG2 came out at 81 µM; in the assay on MCF7 it was 121 µM; in the assay with A549, 81 µM.
Regarding `COc1cc(/C=C/C(C)=O)oc(=O)c1C` [NIGERAPYRONE E], the IC50 was determined as 48 µM in the assay on MDA-MB-231; 86 µM in the assay on HepG2; 86 µM in the assay with DU-145; 105 µM with MCF7; 38 µM with SW1990; 43 µM with NCI-H460. Moreover, the IC50 with A549 is 43 µM. Also, the inhibition entry (in the assay with Alternaria brassicae; in the assay with Escherichia coli; in the assay with Staphylococcus aureus; with Coniella diplodiella; in assay [1]; in the assay with Fusarium oxysporum) was “Active” each time.

One may read the IC50 as the concentration needed to halve the response being measured. Low values mean higher potency, high ones lower potency.
